HCT116 PTEN-null – PTEN-deleted cell growth suppression | HCT116 PTEN-null viability, CellTiter-Glo, 60 h; active compounds read low | viability, % at 10 µM | hit rate 1.2% among 140,000 | AID 827;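 active = viability at or below a set limit, 4 SD under the median of all tested compounds, cut at about 3.7% in these data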;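 also: PTEN knockout HCT116 line with beta catenin targeted HCT116 as companion control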
bCat KO growth – beta-catenin-lacking colon tumor cell growth suppression. hit rate 1.5% among 140,000. HCT116 beta-catenin knockout viability, CellTiter-Glo, 60 h; active compounds read low. viability, % at 10 µM;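 active = viability at or under a set limit, the compound median less 4 SD, cut at about 6% in these data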;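 also: 0% = Hyamine 1622 control at 20 µM and 100% = untreated cell control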
Fibroblast inh – blocks proliferation of human lung fibroblasts; AID 719; LL 47 human lung fibroblast viability, ATP luminescence; active compounds read low; viability, % at 10 µM; hit rate 1.1% among 85,000;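 active = viability at or below 50% in the single dose screen; inactive = viability above 50%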;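 also: compound exposure lasted 72 h before the ATP readout; 100% = median luminescence of untreated cell-only wells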
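Test system: LL 47 human lung fibroblasts / Incubation: 72 h compound exposure at 37 °C after overnight plating / Technique: luminescent ATP detection, CellTiter-Glo / Compound dosing: 0.1% DMSO in all compound wells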
HUVEC inhibit – inhibitors of human endothelial cell proliferation. HUVEC proliferation, CellTiter-Glo luminescence, 72 h; active compounds read low. viability, % at 10 µM (by protocol). hit rate 1.1% among 86,000. AID 648;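 active = viability at or below 30%; inactive = viability above 30%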;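 also: 100% = median luminescence of DMSO-only cell control wells on each plate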
H69AR growth 86K – blocks growth of human H69AR lung tumor cells. H69AR lung tumor viability, ATP luminescence, 72 h; active compounds read low. hit rate 6% among 85,000. viability, % at 10 µM;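 active = viability at or below 40%; inactive = viability above 40%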;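 also: multidrug resistant small cell line overexpressing MRP-1 efflux transporter; 100% = mean luminescence of untreated control wells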
* = called active by the depositor; · = no result given. The entries come from a sample that favours hits as a whole.

SMILES | HCT116 PTEN-null | bCat KO growth | Fibroblast inh | HUVEC inhibit | H69AR growth 86K
Cc1cccc(-n2c(=O)[nH]c3c(C(N)=O)nc(-c4ccccc4Cl)nc32)c1 | 1.5* | 1.8* | 53 | 89 | 2.5*
Cc1cc(C)cc(OCc2nc3ncc(Br)cc3[nH]2)c1 | · | · | 14* | 38 | 11*
COc1ccc(N(C)C2=NS(=O)(=O)c3ccccc32)cc1 | 24 | 23 | 66 | 59 | 17*
COC(=O)[C@@H](NC(=O)NCc1ccccc1Cl)C(C)C | 102 | 105 | 100 | 107 | 105
CCCN(CCO)Cc1cccc(Br)c1 | 92 | 98 | 38* | 88 | 87
COc1ccc(NC(=O)N2CCCC(c3nc(-c4ccc(C(C)C)cc4)no3)C2)cc1 (configuration not stated) | 72 | 77 | 88 | 73 | 86
COc1ccc(OCc2nc(N)nc(Nc3ccccc3OC)n2)cc1 | 86 | 76 | 77 | 95 | 2.2*
Cc1cc(=O)[nH]c(SCC(=O)Nc2ccccc2C#N)c1C#N | 109 | 94 | · | · | ·
CCOC(=O)c1ccc(N/C=C/C(=O)c2ccco2)cc1 | 59 | 60 | 107 | 95 | 17*
Cc1onc(-c2c(F)cccc2Cl)c1C(=O)N1CCc2ccccc21 | 63 | 70 | 109 | 103 | 30*
CC(C)Cc1cc(C(=O)Nc2sc3c(c2C#N)CCCC3)no1 | 90 | 96 | 91 | 97 | 91
c1ccc(-c2csc(Nc3cccnc3)n2)nc1 | 100 | 105 | 102 | 107 | 67
CCn1cc(C2=NOC(C(=O)Nc3cc(C)nn3-c3ccccc3)C2)c(C)n1 (configuration not stated) | 101 | 102 | 101 | 99 | 86
Cc1ccc(NC(=O)Nc2nc(-c3ccc(C)s3)cs2)cc1 | 73 | 76 | · | · | ·
COc1ccccc1-c1nnc(NC(=O)c2ccc(S(=O)(=O)N(C)C)cc2)o1 | 56 | 53 | 77 | 75 | 102
O=C(CN(CC1CCCO1)C(=O)CNS(=O)(=O)c1ccc(Cl)cc1)NCC1CCCO1 (configuration not stated) | 96 | 97 | 100 | 93 | 96
Cc1cc(NC(=O)c2ccc(C)s2)n(-c2nc3ccccc3[nH]2)n1 | 37 | 53 | · | · | ·
O=C(Cc1cccs1)Nc1cc(SCCO)cc([N+](=O)[O-])c1 | 87 | 96 | · | · | ·
O=C1CC(c2ccccc2)n2nc(NC(=O)c3ccccc3)nc2N1 (configuration not stated) | 90 | 105 | · | · | ·
CCSc1nccc(-c2nn(-c3ccc(C)cc3)ccc2=O)n1 | 22 | 21 | 67 | 58 | 18*
N#Cc1cc2c(nc1SCC(=O)Nc1sc3c(c1C#N)CCC3)CCC2 | 88 | 104 | 86 | 57 | 34*
COCC(=O)n1nc(-c2ccc(Cl)cc2)nc1NCc1ccc(F)cc1 | 75 | 68 | 79 | 58 | 33*
CC1(C)CC(=O)c2sc(NC(=O)CCS(=O)(=O)c3ccccc3)nc2C1 | 3.7* | 3.6* | 50 | 78 | 1.1*
Cc1ccc(C2Nc3cccc4cccc(c34)N2)s1 | 102 | 99 | · | · | ·
CCCN(CCC)S(=O)(=O)c1ccc(C(=O)Nc2nc3c(s2)CCc2ccccc2-3)cc1 | 2.9* | 3.1* | · | · | ·
SMILES | HCT116 PTEN-null | bCat KO growth | Fibroblast inh | HUVEC inhibit | H69AR growth 86K
COc1cc([C@H]2c3[nH]c4ccccc4c3C[C@H]3C(=O)N4[C@@H](c5cc(OC)c(OC)c(OC)c5)c5[nH]c6ccccc6c5C[C@H]4C(=O)N23)cc(OC)c1OC | 1.8* | 3.0* | · | · | ·
COC(=O)c1ncccc1SC | 108 | 105 | · | · | ·
O=C(COC(=O)c1ccccc1NC(=O)c1ccco1)Nc1ccc2c(c1)OCO2 | 82 | 85 | 95 | 91 | 38*
CC(NC(=O)c1ccc(F)cc1)c1nc2ccccc2n1Cc1ccccc1F (configuration not stated) | 79 | 85 | 93 | 88 | 38*
COc1ccc(NC(=O)Cn2nnc(-c3ccccc3F)n2)cc1Cl | 97 | 102 | 95 | 91 | 89
CC(C)Oc1cc(O)c2c(=O)c(-c3ccc(O)cc3)coc2c1 | 74 | 76 | 102 | 94 | 11*
Nc1cccc2nc3ccccc3cc12 | 3.2* | 4.0* | 19* | 4.2* | 9.2*
COCCn1cnnc1SCC(=O)c1ccc(S(=O)(=O)N2CCCC2)cc1 | 94 | 93 | 104 | 102 | 100
Cc1ccc(N(C(=O)Cn2nnc(-c3ccc(C)o3)n2)C(C(=O)NC2CCCC2)c2ccco2)cc1 (configuration not stated) | 93 | 85 | 61 | 48 | ·
Cc1cccc(NC(=O)c2sc3nc4c(c(-c5cccs5)c3c2N)CN(C)CC4)c1 | 32 | 52 | 81 | 15* | 57

Screening results (PubChem)
